Measured values published in ChEMBL document CHEMBL1140904, “Synthesis and analysis of novel glycerolipids for the treatment of metabolic syndrome” (J Med Chem, 2009).
Active and inactive are the calls of the source. The rule behind the calls is not given here.

Experiments:
[1] = system: Rattus norvegicus; assay: Increase in [1-14C]palmitoyl-CoA oxidation in po dosed Wistar rat liver homogenate after 6 days; format: functional, organism-based
Method in brief: (§1)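 Rats were dosed by gastric intubation for 6 days with 85 or 250 µmol TTA-equivalent in 0.5% CMC, with palmitic acid controls. Liver was homogenized in 0.25 M sucrose, 10 mM HEPES pH 7.4, 1 mM EDTA at 0-4 °C. Palmitoyl-CoA oxidation was read as acid-soluble products from [1-14C]-palmitoyl-CoA in the postnuclear fraction. Mean ± SD, n=5.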

[2] = system: Rattus norvegicus; assay: Plasma concentration in Wistar rat assessed as tetradecylthioacetic acid at dose equivalent to 250 umol of tetradecylthioacetic acid, po after 6 days; format: ADME, organism-based; conditions: in vivo, 144 h
[3] = system: Liver; assay: Drug concentration in Wistar rat liver assessed as tetradecylthioacetic acid at dose equivalent to 85 umol of tetradecylthioacetic acid, po after 6 days; format: ADME, organism-based; conditions: in vivo, 144 h
Method in brief: (§2)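 Male Wistar rats were gavaged once daily for 6 days with compound in 0.5% CMC at 85 or 250 µmol TTA-equivalent per animal. Controls received palmitic acid. Liver was homogenized in 0.25 M sucrose/10 mM HEPES pH 7.4/1 mM EDTA at 0-4 °C. Lipids were extracted with chloroform:methanol 2:1 and spiked with 21:0 internal standard. Fatty acids were BF3-methanol transesterified and quantified as wt%. Values are mean ± SD, n=5.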

[4] = system: Rattus norvegicus; assay: Induction of PPAR-alpha-regulated HMG-CoA synthase activity in po dosed Wistar rat after 6 days; format: functional, organism-based
Method in brief: (§3)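 Wistar rats were gavaged daily for 6 days at 85 or 250 µmol TTA-equivalent in 0.5% CMC, with palmitic acid controls. HMG-CoA synthase activity was assayed in the liver postnuclear fraction by the Clinkenbeard method. Mean ± SD, 5 rats/group.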

[5] = system: Rattus norvegicus; assay: Plasma concentration in Wistar rat assessed as tetradecylthioacetic acid at dose equivalent to 85 umol of tetradecylthioacetic acid, po after 6 days; format: ADME, organism-based; conditions: in vivo, 144 h
[6] = system: Rattus norvegicus; assay: Decrease in plasma cholesterol level in Wistar rat at dose equivalent to 250 umol of tetradecylthioacetic acid, po after 6 days relative to control; format: functional; parameters: scale not given: the % may be the effect or the level left
Method in brief: (§4)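 Male Wistar rats (170-210 g), housed in pairs with chow and water, were gavaged once daily for 6 days with test lipid in 0.5% (w/v) carboxymethylcellulose at 85 or 250 µmol TTA-equivalent per animal. Controls received palmitic acid in CMC. Plasma triacylglycerol and cholesterol were measured with an enzymatic kit, and liver levels were also determined. Values are mean ± SD, n=5 rats.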

[7] = system: Rattus norvegicus; assay: Effect on fatty acid composition in Wistar rat assessed as change in plasma LCPUFA, n-6 level at dose equivalent to 250 umol of tetradecylthioacetic acid, po after 6 days; format: functional
[8] = system: Rattus norvegicus; assay: Effect on fatty acid composition in Wistar rat assessed as change in plasma 18;2, n-6 level at dose equivalent to 250 umol of tetradecylthioacetic acid, po after 6 days; format: functional
[9] = system: Rattus norvegicus; assay: Induction of PPAR-alpha-regulated CPT2 activity in po dosed Wistar rat after 6 days relative to control; format: functional
Method in brief: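 Wistar rats were dosed orally for 6 days (85 or 250 µmol TTA-equivalent in 0.5% CMC; palmitic acid controls). CPT-II activity was measured in the liver mitochondrial fraction, prepared from sucrose/HEPES pH 7.4/EDTA homogenate at 0-4 °C. Means ± SD from 5 rats per group.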

[10] = system: Rattus norvegicus; assay: Effect on fatty acid composition in Wistar rat assessed as change in plasma 18;2, n-6 level at dose equivalent to 85 umol of tetradecylthioacetic acid, po after 6 days; format: functional
[11] = system: Rattus norvegicus; assay: Induction of PPAR-alpha-regulated mitochondrial HMG-CoA synthase activity in Wistar rat at dose equivalent to 250 umol of tetradecylthioacetic acid, po after 6 days relative to control; format: functional; method in brief: as §3
[12] = system: Rattus norvegicus; assay: Effect on fatty acid composition in Wistar rat assessed as change in plasma LCn-6/18:2 level at dose equivalent to 85 umol of tetradecylthioacetic acid, po after 6 days; format: functional
[13] = system: Rattus norvegicus; assay: Effect on fatty acid composition in Wistar rat assessed as change in plasma LCn-6/18:2 level at dose equivalent to 250 umol of tetradecylthioacetic acid, po after 6 days; format: functional
[14] = system: Rattus norvegicus; assay: Induction of PPAR-alpha-regulated mitochondrial fatty acyl-CoA oxidase activity in Wistar rat at dose equivalent to 250 umol of tetradecylthioacetic acid, po after 6 days relative to control; format: functional; conditions: in the assay text read “peroxisomal fatty acyl-CoA oxidase” for “mitochondrial fatty acyl-CoA oxidase”
Method in brief: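 Rats were dosed by gastric intubation for 6 days at 85 or 250 µmol TTA-equivalent in 0.5% CMC, with palmitic acid controls. Fatty acyl-CoA oxidase was measured in the liver postnuclear fraction by a coupled assay, following H2O2 production as the rise in dichlorofluorescein absorbance with palmitoyl-CoA. Mean ± SD, n=5.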

[15] = system: Rattus norvegicus; assay: Effect on fatty acid composition in Wistar rat assessed as change in liver LCPUFA, n-6 level at dose equivalent to 250 umol of tetradecylthioacetic acid, po after 6 days; format: functional; method in brief: as §2
[16] = system: Rattus norvegicus; assay: Decrease in liver cholesterol level in Wistar rat at dose equivalent to 250 umol of tetradecylthioacetic acid, po after 6 days relative to control; format: functional; parameters: scale not given: the % may be the effect or the level left; method in brief: as §4
[17] = system: Rattus norvegicus; assay: Effect on fatty acid composition in Wistar rat assessed as change in plasma PUFA level at dose equivalent to 250 umol of tetradecylthioacetic acid, po after 6 days; format: functional
[18] = system: Rattus norvegicus; assay: Effect on fatty acid composition in Wistar rat assessed as change in liver saturated fatty acid level at dose equivalent to 85 umol of tetradecylthioacetic acid, po after 6 days; format: functional; method in brief: as §2
[19] = system: Rattus norvegicus; assay: Decrease in liver triacylglycerol level in Wistar rat at dose equivalent to 250 umol of tetradecylthioacetic acid, po after 6 days relative to control; format: functional; parameters: scale not given: the % may be the effect or the level left; method in brief: as §4
[20] = system: Rattus norvegicus; assay: Decrease in plasma cholesterol level in po dosed Wistar rat after 6 days; format: functional, organism-based; method in brief: as §4
[21] = system: Rattus norvegicus; assay: Effect on fatty acid composition in Wistar rat assessed as change in plasma LCPUFA, n-6 level at dose equivalent to 85 umol of tetradecylthioacetic acid, po after 6 days; format: functional
[22] = system: Rattus norvegicus; assay: Decrease in plasma triacylglycerol level in Wistar rat at dose equivalent to 250 umol of tetradecylthioacetic acid, po after 6 days relative to control; format: functional; parameters: scale not given: the % may be the effect or the level left; method in brief: as §4
[23] = system: Rattus norvegicus; assay: Effect on fatty acid composition in Wistar rat assessed as change in liver LCn-6/18:2 level at dose equivalent to 250 umol of tetradecylthioacetic acid, po after 6 days; format: functional; method in brief: as §2
[24] = system: Rattus norvegicus; assay: Effect on fatty acid composition in Wistar rat assessed as change in liver LCn-6/18:2 level at dose equivalent to 85 umol of tetradecylthioacetic acid, po after 6 days; format: functional; method in brief: as §2
[25] = system: Rattus norvegicus; assay: Increase in [1-14C]palmitoyl-CoA oxidation in Wistar rat liver homogenate at 250 uM, po after 6 days; format: functional, organism-based; method in brief: as §1
[26] = system: Rattus norvegicus; assay: Decrease in plasma triacylglycerol level in po dosed Wistar rat after 6 days; format: functional, organism-based; method in brief: as §4
[27] = system: Rattus norvegicus; assay: Effect on fatty acid composition in Wistar rat assessed as change in liver MUFA level at dose equivalent to 85 umol of tetradecylthioacetic acid, po after 6 days; format: functional; method in brief: as §2
[28] = system: Rattus norvegicus; assay: Effect on fatty acid composition in Wistar rat assessed as change in plasma saturated fatty acid level at dose equivalent to 85 umol of tetradecylthioacetic acid, po after 6 days; format: functional
[29] = system: Rattus norvegicus; assay: Effect on fatty acid composition in Wistar rat assessed as change in liver 18;2, n-6 level at dose equivalent to 85 umol of tetradecylthioacetic acid, po after 6 days; format: functional; method in brief: as §2

CCCCCCCCCCCCCCSCC(=O)OC[C@H](COP(=O)([O-])OCC[N+](C)(C)C)OC(=O)CSCCCCCCCCCCCCCC [PHOSPHATIDYLCHOLINE]
Activity [1]: Dose-dependent effect | Drug uptake [2]: 1.95% | Drug uptake [3]: 1.28% | Drug uptake ([3]; in the assay text read “equivalent to 250 umol” for “equivalent to 85 umol”): 3.34% | Activity [4]: Dose-dependent effect | Drug uptake [5]: 0.9% | Activity [6]: 60% | Activity [7]: 22.07% | Activity [8]: 17.97% | fold change (FC) [9]: 3 | Activity [10]: 19.52% | fold change (FC) [11]: 4 | Activity [12]: 0.97% | Activity [13]: 1.25% | fold change (FC) [14]: 5 | Activity [15]: 30.3% | Activity [16]: 20% | Activity [17]: 1.86% | Activity [18]: 39.67% | Activity [19]: 25% | Activity [20]: Dose-dependent effect | Activity [21]: 19.06% | Activity [22]: 60% | Activity [23]: 3.49% | Activity [24]: 2.19% | Activity [25]: inactive | Activity [26]: Dose-dependent effect | Activity [27]: 16.66% | Activity [28]: 35.65% | Activity [29]: 11.99%
